Test results taken from ChEMBL document CHEMBL4038302, “Fibroblast Activation Protein α Activated Tripeptide Bufadienolide Antitumor Prodrug with Reduced Cardiotoxicity” (J Med Chem, 2017).
Each block holds one compound with its values, some of them ahead of it.

What was measured:
Prolyl endopeptidase FAP [1] = target: T1, Prolyl endopeptidase FAP (Homo sapiens, UniProt Q12884); assay: (§1) Prodrug activation assessed as Vmax for recombinant human FAP-alpha mediated (2S,3S)-((3S,5R,8R,9S,10S,11S,13R,14S,17R)-11,14-dihydroxy-10,13-dimethyl-12-oxo-17-(2-oxo-2H-pyran-5-yl)hexadecahydro-1H-cyclopenta[a]phenanthren-3-yl) 2-amino-3-methylpentanoate formation after 90 mins by UPLC-MS/MS analysis; conditions: 1.5 h
T1 sequence (Q12884 whole entry): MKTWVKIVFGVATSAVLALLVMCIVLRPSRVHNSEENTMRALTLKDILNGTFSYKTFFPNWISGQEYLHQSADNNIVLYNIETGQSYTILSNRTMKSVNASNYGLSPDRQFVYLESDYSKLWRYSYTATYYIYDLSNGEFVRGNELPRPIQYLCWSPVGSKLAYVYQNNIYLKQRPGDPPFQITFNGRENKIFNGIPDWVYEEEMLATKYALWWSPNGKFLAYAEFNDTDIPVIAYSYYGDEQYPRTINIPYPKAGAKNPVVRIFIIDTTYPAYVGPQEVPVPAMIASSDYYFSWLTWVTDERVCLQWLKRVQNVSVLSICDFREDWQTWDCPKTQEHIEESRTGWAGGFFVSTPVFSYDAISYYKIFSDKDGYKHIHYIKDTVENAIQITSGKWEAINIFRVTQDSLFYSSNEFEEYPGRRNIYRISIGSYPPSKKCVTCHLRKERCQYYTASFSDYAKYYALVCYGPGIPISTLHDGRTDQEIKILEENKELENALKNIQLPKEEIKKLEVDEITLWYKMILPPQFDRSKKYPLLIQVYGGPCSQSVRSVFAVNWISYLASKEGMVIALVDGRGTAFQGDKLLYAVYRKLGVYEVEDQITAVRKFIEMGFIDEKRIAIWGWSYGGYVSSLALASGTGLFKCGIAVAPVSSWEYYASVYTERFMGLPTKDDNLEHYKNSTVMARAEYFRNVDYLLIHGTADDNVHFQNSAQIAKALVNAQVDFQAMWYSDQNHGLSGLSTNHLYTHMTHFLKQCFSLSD
Summary of the method: (§2)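 Prodrug at 0.625–40 μmol/L incubated with rhFAPα at 0.45 μg/mL and internal standard in 0.2 mL PBS, pH 7.4, at 37 °C for 90 min. Quenched with MeCN and spun at 18 000g for 15 min; product measured by UPLC-MS/MS. S50 and Vmax fitted with an allosteric sigmoidal model; CLint = Vmax/S50. Three independent experiments.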

Prolyl endopeptidase FAP [2] = target: T1, Prolyl endopeptidase FAP; assay: as §1, with “as” for “as Vmax for”, “formation by measuring intrinsic clearance” for “formation”; conditions: 1.5 h; summary of the method: as §2
Prolyl endopeptidase FAP [3] = target: T1, Prolyl endopeptidase FAP; assay: as §1, with “as” for “as Vmax for”, “2-amino-3-methylpentanoate by measuring concentration of test compound gives half-maximal activity” for “2-amino-3-methylpentanoate”; conditions: 1.5 h; summary of the method: as §2
Prolyl endopeptidase FAP [4] = target: T1, Prolyl endopeptidase FAP; assay: Prodrug activation assessed as recombinant human FAP-alpha mediated 5-((3S,5R,8R,9S,10S,11S,13R,14S,17R)-3-(2-(4-aminophenyl)acetyl)-11,14-dihydroxy-10,13-dimethyl-12-oxohexadecahydro-1H-cyclopenta[a]phenanthren-17-yl)-2H-pyran-2-one formation by measuring intrinsic clearance at 40 umol/L after 6 hrs by UPLC-MS/MS analysis; conditions: 40 µM
Prolyl endopeptidase FAP [5] = target: T1, Prolyl endopeptidase FAP; assay: (§3) Prodrug activation assessed as Vmax for recombinant human FAP-alpha mediated (S)-((3S,5R,8R,9S,10S,11S,13R,14S,17R)-11,14-dihydroxy-10,13-dimethyl-12-oxo-17-(2-oxo-2H-pyran-5-yl)hexadecahydro-1H-cyclopenta[a]phenanthren-3-yl) 2-amino-3-phenylpropanoate formation after 90 mins by UPLC-MS/MS analysis; conditions: 1.5 h; summary of the method: as §2
Prolyl endopeptidase FAP [6] = target: T1, Prolyl endopeptidase FAP; assay: as §3, with “as” for “as Vmax for”, “formation by measuring intrinsic clearance” for “formation”; conditions: 1.5 h; summary of the method: as §2
Prolyl endopeptidase FAP [7] = target: T1, Prolyl endopeptidase FAP; assay: Prodrug activation assessed as recombinant human FAP-alpha mediated (S)-((3S,5R,8R,9S,10S,11S,13R,14S,17R)-11,14-dihydroxy-10,13-dimethyl-12-oxo-17-(2-oxo-2H-pyran-5-yl)hexadecahydro-1H-cyclopenta[a]phenanthren-3-yl) 2-amino-3-phenylpropanoate formation at 40 umol/L after 6 hrs in presence of FAP-alpha inhibitor talabostat by UPLC-MS/MS analysis; conditions: 40 µM
Summary of the method: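 Prodrug at 40 μmol/L incubated with rhFAPα at 0.45 μg/mL in 0.2 mL buffer at 37 °C for 6 h, with bufalin at 2 μmol/L as internal standard. Stopped with acetonitrile and spun at 18 000g for 15 min. Released active form measured by UPLC-MS/MS via peak-area ratio against a standard curve of 0.625–40 μmol/L.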

Prolyl endopeptidase FAP [8] = target: T1, Prolyl endopeptidase FAP; assay: as §3, with “as” for “as Vmax for”, “2-amino-3-phenylpropanoate by measuring concentration of test compound gives half-maximal activity” for “2-amino-3-phenylpropanoate”; conditions: 1.5 h; summary of the method: as §2

Vmax (Prolyl endopeptidase FAP [1]): 0.014 µmol/min/mg
CL (Prolyl endopeptidase FAP [2]): 1.59 mL/min/mg
S50 (Prolyl endopeptidase FAP [3]): 8.82 µmol/L
Compound: CC[C@H](C)[C@H](NC(=O)[C@@H]1CCCN1C(=O)CNC(=O)OCc1ccccc1)C(=O)O[C@H]1CC[C@@]2(C)[C@H](CC[C@@H]3[C@@H]2[C@H](O)C(=O)[C@]2(C)[C@@H](c4ccc(=O)oc4)CC[C@]32O)C1

CL (Prolyl endopeptidase FAP [4]): 7.07 mL/min/mg
Compound: C[C@]12CC[C@H](OC(=O)Cc3ccc(NC(=O)[C@@H]4CCCN4C(=O)CNC(=O)OCc4ccccc4)cc3)C[C@H]1CC[C@@H]1[C@@H]2[C@H](O)C(=O)[C@]2(C)[C@@H](c3ccc(=O)oc3)CC[C@]12O

Vmax (Prolyl endopeptidase FAP [5]): 0.366 µmol/min/mg
CL (Prolyl endopeptidase FAP [6]): 42.36 mL/min/mg
Drug metabolism (Prolyl endopeptidase FAP [7]): Metabolite_Notdetected
S50 (Prolyl endopeptidase FAP [8]): 8.64 µmol/L
Compound: C[C@]12CC[C@H](OC(=O)[C@H](Cc3ccccc3)NC(=O)[C@@H]3CCCN3C(=O)CNC(=O)OCc3ccccc3)C[C@H]1CC[C@@H]1[C@@H]2[C@H](O)C(=O)[C@]2(C)[C@@H](c3ccc(=O)oc3)CC[C@]12O
